This note sets out measurements from ChEMBL document CHEMBL3596178, “Synthesis and biological evaluation of curcumin derivatives containing NSAIDs for their anti-inflammatory activity” (Bioorg Med Chem Lett, 2015).

SMILES strings stand for the structures. Activity calls are given as the source filed them. The calls are words filed in the database; no cut-off is given here.

Usually IC50 stands for the concentration needed to halve the response being measured.

The subject of experiment [1] is Mus musculus. Briefly: Anti-inflammatory activity in BALB/c mouse assessed as reduction in TPA-induced ear edema by measuring weight of ear punches at 0.75 uM applied topically 6 mins before to TPA treatment. The experiment is classed as functional. In short, it runs like this: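 Female BALB/c mice; TPA applied topically to ears, test agents applied topically 6 min before TPA. Edema read as weight of 6 mm diameter ear punch biopsies. Screening concentration 0.75 µM.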

The subject of the next experiment is RAW264.7. Briefly: Inhibition of TPA-induced cell proliferation of mouse RAW264.7 cells. It is filed as functional, cell-based. In short, it runs like this: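 RAW 264.7 macrophages; proliferation measured by MTT assay. IC50 reported as mean±SD of three independent experiments.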
In experiment [2] the test system is Mus musculus. The experiment in a line: Anti-inflammatory activity in BALB/c mouse model of TPA-induced ear edema assessed as reduction in inflammatory cells infiltration at 0.75 uM applied topically 6 mins before to TPA treatment by H and E staining method. The experiment is classed as functional, organism-based. In outline: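 Female BALB/c mouse ears pretreated topically with agents or acetone (control), then TPA applied topically. Ear sections stained with H&E and assessed histologically for epidermal hyperkeratosis, stratum corneum thickening and inflammatory cell infiltration.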

For experiment [3], the system named is Mus musculus. The experiment in a line: Anti-inflammatory activity in BALB/c mouse model of TPA-induced ear edema assessed as reduction in Ikappa-Balpha phosphorylation level at 0.75 uM applied topically 6 mins before to TPA treatment by immunohistochemistry. It is filed as functional, organism-based. In outline:
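TPA-induced ear edema in BALB/c mice, agents applied topically before TPA. Ear tissue examined immunohistochemically with an anti-phospho-Ser36 IκBα antibody and a nonphosphorylated IκB antibody.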

Experiment [4] concerns Mus musculus. Briefly: Anti-inflammatory activity in BALB/c mouse model of TPA-induced ear edema assessed as reduction in TNFalpha levels at 0.75 uM applied topically 6 mins before to TPA treatment by immunohistochemistry. The experiment is classed as functional, organism-based.
Experiment [5] concerns Mus musculus. Briefly: Anti-inflammatory activity in BALB/c mouse model of TPA-induced ear edema assessed as reduction in IKK activity level at 0.75 uM applied topically 6 mins before to TPA treatment by immunohistochemistry. The experiment is classed as functional, organism-based.
Experiment [6] relates to Mus musculus. The experiment in a line: Anti-inflammatory activity in BALB/c mouse model of TPA-induced ear edema assessed as reduction in phosphorylated p65 level at 0.75 uM applied topically 6 mins before to TPA treatment by immunohistochemistry. It is filed as functional, organism-based. In outline:
(§1)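 TPA-induced ear edema in BALB/c mice, agents applied topically before TPA. Ear tissue examined immunohistochemically with a nonphosphorylated p65 antibody and an anti-phospho-Ser536 p65 antibody.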

The test system of experiment [7] is Mus musculus. The experiment in a line: Anti-inflammatory activity in BALB/c mouse model of TPA-induced ear edema assessed as reduction in IL-6 levels at 0.75 uM applied topically 6 mins before to TPA treatment by immunohistochemistry. The experiment is classed as functional, organism-based.
Experiment [8] relates to Mus musculus. Briefly: Anti-inflammatory activity in BALB/c mouse model of TPA-induced ear edema assessed as reduction in IL-1beta levels at 0.75 uM applied topically 6 mins before to TPA treatment by immunohistochemistry. The experiment is classed as functional, organism-based.
Experiment [9] deals with Mus musculus. Briefly: Anti-inflammatory activity in BALB/c mouse model of TPA-induced ear edema assessed as reduction in p65 nuclear translocation at 0.75 uM applied topically 6 mins before to TPA treatment by immunohistochemistry. It is filed as functional, organism-based. In outline:
as §1

On to `COc1cc(/C=C/C(=O)CC(=O)/C=C/c2ccc(OC(=O)CCc3nc(-c4ccccc4)c(-c4ccccc4)o3)c(OC)c2)ccc1OC(=O)CCc1nc(-c2ccccc2)c(-c2ccccc2)o1`, for which the “inhibition (INH)” value in the experiment on Mus musculus [1] is on record as 10%. Besides, the IC50 in the experiment on RAW264.7 was over 30 µM.
Taken in the same sequence, the figures for `COc1cc(/C=C/C(=O)CC(=O)/C=C/c2ccc(OC(=O)c3cc(-c4ccc(F)cc4F)ccc3O)c(OC)c2)ccc1O` were 10% and 12.9 µM.
Regarding `O=C(O)c1ccccc1O`, the inhibition result with Mus musculus [2] was “Active”.
For `COc1cc(/C=C/C(=O)CC(=O)/C=C/c2ccc(OC(=O)c3ccccc3OC(C)=O)c(OC)c2)ccc1OC(=O)c1ccccc1OC(C)=O`, in the experiment on Mus musculus [1], the “inhibition (INH)” value is 87.8%. Moreover, the IC50 in the experiment with RAW264.7 is over 30 µM.
For `COc1cc(/C=C/C(=O)CC(=O)/C=C/c2ccc(OC(=O)c3ccccc3O)c(OC)c2)ccc1OC(=O)c1ccccc1O`, the “inhibition (INH)” value with Mus musculus [1] came to 38.5%. This compound gave an IC50 in the experiment on RAW264.7 of 6.11 µM.
For the compound `CCc1cccc2c3c([nH]c12)C(CC)(CC(=O)Oc1ccc(/C=C/C(=O)CC(=O)/C=C/c2ccc(O)c(OC)c2)cc1OC)OCC3` (stereo unspecified), in the experiment on Mus musculus [1], the “inhibition (INH)” value was determined as 10%. This compound displayed a 50% inhibitory concentration (IC50) with RAW264.7 of 25.3 µM.
As for `COc1cc(/C=C/C(=O)CC(=O)/C=C/c2ccc(OC(=O)Cc3ccccc3Nc3c(Cl)cccc3Cl)c(OC)c2)ccc1OC(=O)Cc1ccccc1Nc1c(Cl)cccc1Cl`, the “inhibition (INH)” value with Mus musculus [1] amounted to 10%. This compound registered a half-maximal inhibitory concentration (IC50) in the experiment on RAW264.7 of over 30 µM.
Turning to `COc1cc(/C=C/C(=O)CC(=O)/C=C/c2ccc(OC(=O)C(C)c3cccc(C(=O)c4ccccc4)c3)c(OC)c2)ccc1OC(=O)C(C)c1cccc(C(=O)c2ccccc2)c1` (stereo unspecified), the “inhibition (INH)” value in the experiment with Mus musculus [1] is on record as 10%. This compound registered an IC50 with RAW264.7 of over 30 µM.
Taken in the same sequence, the figures for `COc1cc(/C=C/C(=O)CC(=O)/C=C/c2ccc(OC(=O)C(C)c3ccc(CC(C)C)cc3)c(OC)c2)ccc1O` (stereo unspecified) were 91.8% and over 30 µM.
Turning to `O=C(Oc1ccccc1C(=O)O)c1ccccc1O`, the inhibition entry with Mus musculus [2] was “Active”.
On to `COc1cc(/C=C/C(=O)CC(=O)/C=C/c2ccc(OC(=O)c3cc(-c4ccc(F)cc4F)ccc3O)c(OC)c2)ccc1OC(=O)c1cc(-c2ccc(F)cc2F)ccc1O`, for which, in the experiment with Mus musculus [1], the “inhibition (INH)” value was 85%. This compound also came in with an IC50 in the experiment on RAW264.7 of over 30 µM.
Taken in the same sequence, the figures for `COc1cc(/C=C/C(=O)CC(=O)/C=C/c2ccc(OC(=O)c3ccccc3Nc3cccc(C)c3C)c(OC)c2)ccc1OC(=O)c1ccccc1Nc1cccc(C)c1C` were 10% and over 30 µM.
Turning to `COc1cc(/C=C/C(=O)CC(=O)/C=C/c2ccc(OC(=O)c3ccccc3OC(=O)c3ccccc3O)c(OC)c2)ccc1OC(=O)c1ccccc1OC(=O)c1ccccc1O`, the inhibition result in the experiment with Mus musculus [3], in the experiment on Mus musculus [4], in the experiment with Mus musculus [5], in the experiment on Mus musculus [6] and in the experiment with Mus musculus [2] was “Active” each time. Besides, in the experiment on Mus musculus [1], the “inhibition (INH)” value was 93.3%. This compound came in with an IC50 in the experiment with RAW264.7 of over 30 µM.
Consider `COc1ccc2cc([C@@H](C)C(=O)Oc3ccc(/C=C/C(=O)CC(=O)/C=C/c4ccc(OC(=O)[C@H](C)c5ccc6cc(OC)ccc6c5)c(OC)c4)cc3OC)ccc2c1`, for which, in the experiment with Mus musculus [1], the “inhibition (INH)” value was 10%. Also, the IC50 in the experiment on RAW264.7 was over 30 µM.
As to `COc1cc(/C=C/C(=O)CC(=O)/C=C/c2ccc(OC(=O)c3ccccc3Nc3cccc(C)c3C)c(OC)c2)ccc1O`, the “inhibition (INH)” value in the experiment with Mus musculus [1] amounted to 78%. Besides, the IC50 in the experiment on RAW264.7 came to 28 µM.
The corresponding values for `COc1cc(/C=C/C(=O)CC(=O)/C=C/c2ccc(OC(=O)C(C)c3cccc(C(=O)c4ccccc4)c3)c(OC)c2)ccc1O` (stereo unspecified) are 68.8% and 8.98 µM.
The corresponding values for `COc1cc(/C=C/C(=O)CC(=O)/C=C/c2ccc(OC(=O)c3ccccc3Nc3cccc(Cl)c3C)c(OC)c2)ccc1O` are 85% and 9.2 µM.
Taken in the same sequence, the figures for `COc1cc(/C=C/C(=O)CC(=O)/C=C/c2ccc(OC(=O)CCc3nc(-c4ccccc4)c(-c4ccccc4)o3)c(OC)c2)ccc1O` were 75% and 19.3 µM.
Take `COc1cc(/C=C/C(=O)CC(=O)/C=C/c2ccc(OC(=O)c3ccccc3O)c(OC)c2)ccc1O`: the inhibition entry in the experiment on Mus musculus [3], with Mus musculus [7], with Mus musculus [5], with Mus musculus [8], in the experiment on Mus musculus [2] and in the experiment with Mus musculus [9] was “Active” throughout. Further, in the experiment on Mus musculus [1], the inhibition (INH) is 91.8%. Moreover, the concentration for half-maximal inhibition (IC50) in the experiment with RAW264.7 was over 30 µM.
Consider `COc1cc(/C=C/C(=O)CC(=O)/C=C/c2ccc(OC(=O)c3ccccc3Nc3cccc(Cl)c3C)c(OC)c2)ccc1OC(=O)c1ccccc1Nc1cccc(Cl)c1C`, for which, in the experiment on Mus musculus [1], the “inhibition (INH)” value stood at 10%. The compound further returned an IC50 in the experiment with RAW264.7 of 28 µM.
Compound `CCc1cccc2c3c([nH]c12)C(CC)(CC(=O)Oc1ccc(/C=C/C(=O)CC(=O)/C=C/c2ccc(OC(=O)CC4(CC)OCCc5c4[nH]c4c(CC)cccc54)c(OC)c2)cc1OC)OCC3` (stereo unspecified) registered a 50% inhibitory concentration (IC50) in the experiment with RAW264.7 of over 30 µM.
Compound `COc1cc(/C=C/C(=O)CC(=O)/C=C/c2ccc(OC(=O)C(C)c3ccc(CC(C)C)cc3)c(OC)c2)ccc1OC(=O)C(C)c1ccc(CC(C)C)cc1` (stereo unspecified) had an IC50 in the experiment with RAW264.7 of 7.36 µM.
With `COc1ccc2c(c1)c(CC(=O)Oc1ccc(/C=C/C(=O)CC(=O)/C=C/c3ccc(OC(=O)Cc4c(C)n(C(=O)c5ccc(Cl)cc5)c5ccc(OC)cc45)c(OC)c3)cc1OC)c(C)n2C(=O)c1ccc(Cl)cc1`, the “inhibition (INH)” value in the experiment with Mus musculus [1] was 10%. The IC50 in the experiment with RAW264.7 is over 30 µM.
Taken in the same sequence, the figures for `COc1ccc2cc(C(C)C(=O)Oc3ccc(/C=C/C(=O)CC(=O)/C=C/c4ccc(O)c(OC)c4)cc3OC)ccc2c1` (single isomer, unassigned) were 87.8% and 18.7 µM.
`COc1cc(/C=C/C(=O)CC(=O)/C=C/c2ccc(OC(=O)Cc3ccccc3Nc3c(Cl)cccc3Cl)c(OC)c2)ccc1O`: the “inhibition (INH)” value in the experiment on Mus musculus [1] was 10%. In the experiment with RAW264.7, the IC50 was over 30 µM.
Taken in the same sequence, the figures for `COc1cc(/C=C/C(=O)CC(=O)/C=C/c2ccc(OC(=O)c3ccccc3Nc3cccc(C(F)(F)F)c3)c(OC)c2)ccc1O` were 90% and 5.54 µM.
`COc1cc(/C=C/C(=O)CC(=O)/C=C/c2ccc(O)c(OC)c2)ccc1O` [CURCUMIN] returned an IC50 in the experiment on RAW264.7 of 22.9 µM.
As to `COc1cc(/C=C/C(=O)CC(=O)/C=C/c2ccc(OC(=O)c3ccccc3Nc3cccc(C(F)(F)F)c3)c(OC)c2)ccc1OC(=O)c1ccccc1Nc1cccc(C(F)(F)F)c1`, in the experiment with Mus musculus [1], the “inhibition (INH)” value is reported as 10%. This compound registered an IC50 with RAW264.7 of 12.9 µM.
With `COc1cc(/C=C/C(=O)CC(=O)/C=C/c2ccc(OC(=O)c3ccccc3OC(C)=O)c(OC)c2)ccc1O`, the “inhibition (INH)” value with Mus musculus [1] was 10%. For the same compound, in the experiment with RAW264.7, the IC50 is over 30 µM.
For `COc1cc(/C=C/C(=O)CC(=O)/C=C/c2ccc(OC(=O)c3ccccc3OC(=O)c3ccccc3O)c(OC)c2)ccc1O`, in the experiment with Mus musculus [1], the “inhibition (INH)” value was found to be 10%. In the experiment with RAW264.7, this compound gave an IC50 of over 30 µM.
